S100A4 inh HTS = inhibitors of S100A4-myosin IIA peptide binding, primary screen, biochemical, fluorescence polarization, TAMRA-MyoIIA peptide; Protein S100-A4 (Homo sapiens), P26447; inhibition, % at 10.7 µM; 0.14% of 360,000 active;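 active = mean inhibition of at least 70% across replicates, with every replicate also reaching that level; inconclusive = mean inhibition reaches 70% but some replicates fall short; inactive = mean inhibition below 70%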
Target sequence (P26447 whole entry, looked up): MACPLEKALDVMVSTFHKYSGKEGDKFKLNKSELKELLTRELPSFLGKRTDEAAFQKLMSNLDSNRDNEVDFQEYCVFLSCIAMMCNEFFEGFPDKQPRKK
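assay system = human S100A4 monomer with TAMRA-labelled myosin IIA peptide | also added = labelled myosin peptide probe, 5 nM | incubation = 5 min between mix addition and reading | control set = DMSO and TFP controls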
ERAP1 inh = human ERAP1 aminopeptidase inhibitors, primary screen, biochemical, single point, plate reader; Endoplasmic reticulum aminopeptidase 1 (Homo sapiens), Q9NZ08; recombinant ERAP1, Leu-AMC fluorescence, 60 min; inhibition, % at 10.7 µM; 0.15% of 340,000 active;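 active = mean replicate inhibition of at least 30%, or all replicates individually reaching that 30% level; inactive = mean below 30% and not every replicate reaching it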;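 also: 0% = neutral control wells and 100% = L-leucinethiol positive control wells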
ARNT TACC3 PPI = disruptors of ARNT/TACC3 protein interaction, primary screen, biochemical, AlphaScreen, single concentration; inhibition, % at 9.99 µM; AID 623870, 2012; 0.66% of 390,000 active; AlphaScreen His-ARNT PAS-B/GST-TACC3 binding, luminescence; TACC3 fragment carries E629A point mutation;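 active = mean inhibition of replicates at least 50% and at least half of replicates each reaching 50%; inconclusive = half or more replicates reach 50% but mean below 50%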;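 also: 0% = complete ARNT plus TACC3 wells and 100% = ARNT alone without TACC3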
rRNA inh HTS = reduced GFP signal of wild-type E. coli, primary screen, bacterial rRNA inhibitor project, GFP/RFP fluorescence, OD600, single point; E. coli WT GFP vs humanized-ribosome RFP mutants, 24 h; active compounds read low; DMSO median 0, no signal -100; 1.6% of 350,000 active; AID 720706, 2013; GFP signal change (wild-type ribosome), % (no concentration beside the values);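 active = significant combined selectivity score with lowered wild-type GFP, culture density cut under 30%, mutant RFP and density less affected; inactive = any of these conditions unmet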
PGC1a acetyl inh = inhibitors of PGC1a acetylation signal, primary screen, cell-based, U2OS, AlphaScreen, inhibitor mode; AlphaScreen anti-acetyl-lysine; with virally co-expressed GCN5 acetyltransferase; inhibition, % at 15.6 µM; 0.17% of 350,000 active; AID 651687, 2012;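 active = every replicate shows inhibition of at least 40%; inconclusive = mean inhibition at least 40% but some replicate below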;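 also: 0% = neutral control wells and 100% = positive control wells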
Casp6 inh = human caspase-6 inhibitors, primary screen, biochemical, VEID-R110 fluorescence, single point, set 2; inhibition, % at 12.5 µM; 0.53% of 350,000 active; purified caspase-6, Z-VEID-R110 cleavage fluorescence; P55212;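 active = mean inhibition across replicates at least about 35%, with every replicate also reaching that limit, limit read from the data; inconclusive = only one of the two criteria met; inactive = neither criterion met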;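 also: 0% = median of neutral control wells and 100% = no fluorescence left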
Target sequence (P55212 24-179 limits assumed): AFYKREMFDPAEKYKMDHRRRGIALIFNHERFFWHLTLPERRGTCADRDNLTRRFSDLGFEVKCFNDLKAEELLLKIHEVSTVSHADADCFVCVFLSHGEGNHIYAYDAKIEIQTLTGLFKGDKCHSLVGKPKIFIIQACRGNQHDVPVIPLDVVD
Target sequence (P55212 194-293 limits assumed): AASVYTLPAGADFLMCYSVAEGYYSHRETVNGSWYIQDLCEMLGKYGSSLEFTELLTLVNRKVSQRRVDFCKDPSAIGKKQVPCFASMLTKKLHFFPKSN
* marks the source's active call; other numbers are inactive results; ? = inconclusive; / = no result given. Sampled rows, rich in hits. Any-hit rate of the full collection: about 2.4%.

SMILES | S100A4 inh HTS | ERAP1 inh | ARNT TACC3 PPI | rRNA inh HTS | PGC1a acetyl inh | Casp6 inh
Cn1cc(/C=C/c2cc[n+](C)cc2)c2cc(F)ccc21 | 0 | 66* | -7 | 64 | -1 | -14
O=C1Cc2ccccc2C(=O)N1Nc1ccccc1 | -5 | 1 | 0 | 19 | / | 49*
O=C(CN1C(=O)c2ccccc2C1=O)Nc1cccc(Cl)c1 | -3 | -1 | -3 | 11 | -4 | -1
COc1ccccc1CNc1cncnc1 | -2 | -3 | 3 | -23* | / | 1
S=c1[nH]nc(-c2ccncc2)n1/N=C/C=C/c1ccco1 | -17 | 0 | -1 | 5 | / | 51*
COc1ccc2c3c([nH]c2c1)[C@@H](CO)N(C(=O)C1CC1)CC31CCN(C(=O)NC(C)C)CC1 | / | / | / | -1 | 5 | /
COc1cccc(S(=O)(=O)N[C@H]2CC[C@H](CCn3cc(-c4ccccn4)nn3)O[C@@H]2CO)c1 | 16 | 1 | / | 2 | -4 | -2
O=C(N/N=C/c1ccc(N2CCOCC2)cc1)c1ccccc1NS(=O)(=O)c1cccs1 | 10 | -6 | 13 | -40* | 0 | 2
CCOc1cc(/C=C2\C(=O)N(c3ccc(C(N)=O)cc3)N=C2C)ccc1OC(=O)c1cccs1 | / | / | 14* | / | 9 | /
CN1OC[C@@H]2CN(Cc3ccccc3)[C@H](c3ccc(-n4ccnc4)cc3)C[C@@H]21 | -3 | / | / | -32* | -9 | -7
CCCCCC(=O)NNC(=S)NC(=O)c1ccccc1[N+](=O)[O-] | 5 | 5 | 6 | -32* | / | -1
Cc1cc(=O)[nH]c(N)n1 | -3 | -5 | -2 | 10 | 5 | 0
O=C(NC(=S)N1CCN(C/C=C/c2ccccc2)CC1)c1ccc(Cl)nc1 | -2 | -3 | 20 | -49* | 3 | 2
O=C(N/N=C/c1ccccn1)c1cc(C2CC2)[nH]n1 | 7 | -3 | 48* | 17 | -12 | -2
C=CCc1cc(OC)ccc1OCCN(C)Cc1ccccc1 | 0 | 5 | -5 | -30* | / | 2
NS(=O)(=O)c1ccc(N=Nc2c(O)c(C(=O)O)cc3ccccc23)cc1 | -3 | 3 | -4 | 6 | / | 9
Cc1cc(C)c2c(=O)[nH]n(C3CCOC(C)(C)C3)c2n1 (stereo unspecified) | -2 | -4 | -7 | 8 | 2 | 0
C[C@@H]1CN([C@@H](C)CO)C(=O)c2cccc(NC(=O)c3ccc(-c4nccs4)cc3)c2O[C@H]1CN(C)S(=O)(=O)c1cn(C)cn1 | -10 | 1 | -5 | -23 | 4 | -2
COc1cc2[nH]c(=S)nc(NCCc3ccc(C)cc3)c2cc1OC | 2 | 0 | 32 | -26* | / | 4
CCc1cc2c(N3CCN(C(=O)c4ccco4)CC3)ncnc2s1 | -3 | 0 | -3 | -30* | 2 | 8
FC(F)(F)c1cnc(C(c2ccccc2)c2ncn[nH]2)c(Cl)c1 (stereo unspecified) | 3 | -8 | 0 | 5 | 1 | -1
Cc1ccc(S(=O)(=O)N2CCN(C(=O)COC(=O)c3nc(Cl)ccc3Cl)CC2)c(C)c1 | 1 | 1 | / | -2 | -4 | -1
COc1ccccc1NC(=O)N[C@@H]1CC[C@@H](CCn2cc(-c3ccccc3)nn2)O[C@@H]1CO | -3 | -2 | -4 | 0 | -7 | 2
COC(=O)[C@H]1[C@H](CO)[C@H]2Cn3c(ccc(C4=CCCCC4)c3=O)[C@H]2N1Cc1cccnc1 | -13 | 0 | / | -3 | 8 | 3
CCN1C(=O)[C@H]2[C@@H](c3ccc(-c4ccc5c(c4)OCO5)c(OC)c3)N[C@@](C)(C(=O)OC)[C@H]2C1=O | 99* | -2 | 3 | -4 | -11 | 1
SMILES | S100A4 inh HTS | ERAP1 inh | ARNT TACC3 PPI | rRNA inh HTS | PGC1a acetyl inh | Casp6 inh
O=C(NCC[C@H]1CC[C@H](NC(=O)C2CCCC2)[C@@H](CO)O1)c1cc(Cl)cc(Cl)c1 | -1 | -3 | 4 | -2 | -8 | -1
Nc1nc(NCc2ccco2)nc(N2CCN(Cc3ccccc3)CC2)c1[N+](=O)[O-] | 10 | -1 | 0 | -24* | -12 | 7
C[C@H](CO)N1C[C@H](C)[C@@H](CN(C)Cc2ccc3c(c2)OCO3)Oc2ccc(NC(=O)Cc3ccccc3)cc2C1=O | -16 | -1 | 3 | 1 | -2 | 2
O=C1S/C(=C\c2ccc(O)c([N+](=O)[O-])c2)C(=O)N1Cc1cccc([N+](=O)[O-])c1 | -3 | 1 | / | 17 | -22 | 3
C[C@@H]1CN([C@H](C)CO)C(=O)c2cc(C#CC(C)(C)O)cnc2O[C@H]1CN(C)C(=O)C1CCOCC1 | 8 | -3 | -2 | 0 | 20 | 0
COc1ccccc1-c1ccc(SCC(=O)NCc2ccc3c(c2)OCO3)nn1 | -2 | 6 | -6 | -25 | -8 | -3
CCOC(=O)/C(C#N)=C1/C(=O)N(Cc2ccccc2)c2ccccc21 | 4 | 10 | -7 | 6 | 73* | 3
Cc1[nH]nc(-c2ccc(O)cc2O)c1Oc1ccccc1 | -7 | -1 | -1 | -13* | -13 | 1
Cc1ccc(C(C[N+](=O)[O-])c2c(C)[nH]n(-c3ccccc3)c2=O)cc1 (stereo unspecified) | 4 | -1 | 51* | 1 | / | 1
C[C@@H]1CN([C@H](C)CO)C(=O)c2cc(NC(=O)C3CC3)ccc2O[C@H]1CN(C)S(=O)(=O)c1ccc(Cl)cc1 | 8 | 2 | -13 | -3 | 6 | 1
CCNC(=O)C[C@H]1CC[C@H]2[C@@H](COc3ccc(NC(=O)c4ccc(F)cc4)cc3C(=O)N2C)O1 | 6 | 0 | 3 | 2 | -2 | -4
C[C@H](CO)N1C[C@H](C)[C@H](CN(C)Cc2ccc(F)cc2)Oc2cc(C#CCN(C)C)ccc2S1(=O)=O | -7 | 4 | 1 | -2 | -16 | 0
CCCCN(C(=O)c1c(CC)noc1C)c1c(N)n(CC(C)C)c(=O)[nH]c1=O | -2 | 0 | 1 | 5 | 3 | -3
CCCN1C[C@H](C)[C@@H](OC)CN(C)C(=O)c2ccc(NC(=O)Nc3ccccc3F)cc2OC[C@H]1C | -12 | 1 | 2 | -7 | -2 | -6
Cc1noc(C)c1S(=O)(=O)Nc1ccc2c(c1)C(=O)N([C@@H](C)CO)C[C@@H](C)[C@H](CN(C)Cc1ccc(Cl)c(Cl)c1)OCCCC[C@@H](C)O2 | 1 | 0 | 0 | -3 | -20 | 78*
C[C@@H]1CN(C)C(=O)c2cc(NS(C)(=O)=O)ccc2O[C@H]1CN(C)C | / | / | / | -1 | / | /

Bioassay records as filed in PubChem.
